In brackets after ≈: the same amount, converted by molar mass.
Key:
[1] = Rate constant for hydrolysis at pH 9; type: ADME; conditions: buffer
Method in brief: (§1)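 Constant-pH hydrolysis (pH 9 or 11) was run on a pH-stat with NaOH addition, and loss of lactam (3.6×10^-4 to 1×10^-3 M) was followed by HPLC. Ionic strength was 0.5 with KCl. A pseudo-first-order rate constant was obtained from the disappearance time course.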

Streptococcus pyogenes = experiment: Minimum inhibitory concentration (MIC), tested against Streptococcus pyogenes C203.; type: functional
Providencia rettgeri = experiment: Minimum inhibitory concentration (MIC), tested against Providencia rettgeri C24; type: functional
Klebsiella pneumoniae = experiment: Minimum inhibitory concentration (MIC), tested against Klebsiella pneumoniae X68; type: functional
[2] = Rate constant for hydrolysis at pH 10; type: ADME; conditions: buffer
Method in brief: (§2)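 Pseudo-first-order loss of parent lactam followed by HPLC at 35 °C. Lactam was 3.6×10^-4 to 1×10^-3 M in aqueous KCl at ionic strength 0.5, with pH held by NaOH on a pH-stat. Values were measured at pH 10 directly, or at pH 9 (×10) or pH 11 (÷10), taking k_obsd as proportional to [OH−].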

[3] = Rate constant for hydrolysis at pH 11; type: ADME; conditions: buffer; method in brief: as §1
[4] = Pseudo-first-order Rate constant for hydrolysis at pH 10; type: ADME; conditions: buffer; method in brief: as §2

Structure (SMILES) | k [1] [h⁻¹] | MIC (Streptococcus pyogenes) [µg/mL] | MIC (Providencia rettgeri) [µg/mL] | MIC (Klebsiella pneumoniae) [µg/mL] | k [2] [h⁻¹] | k [3] [h⁻¹] | k [4] [h⁻¹]
CO/N=C(\C(=O)NC1CN2CC(S(C)(=O)=O)=C(C(=O)O)N2C1=O)c1csc(N)n1 (stereo unspecified) | 14.8 | 0.25 (≈ 0.562 µM) | 0.06 (≈ 0.135 µM) | 0.25 (≈ 0.562 µM) |  |  | 
CO/N=C(\C(=O)NC1CN2CC(C(=O)OC)=C(C(=O)O)N2C1=O)c1csc(N)n1 (stereo unspecified) | 4.74 | 4 (≈ 9.43 µM) | 1 (≈ 2.36 µM) | 8 (≈ 18.9 µM) |  |  | 
CO/N=C(\C(=O)NC1CN2N(C1=O)C(C(=O)O)=C(C(=O)OC)C2(C)C)c1csc(N)n1 (stereo unspecified) |  | 64 (≈ 141 µM) | > 128 | > 128 | 0.769 |  | 
CO/N=C(\C(=O)NC1CN2CC(C(=O)O)=C(C(=O)O)N2C1=O)c1csc(N)n1 (stereo unspecified) |  | 8 (≈ 19.5 µM) | 8 (≈ 19.5 µM) | 64 (≈ 156 µM) | 0.324 |  | 
CO/N=C(\C(=O)NC1CN2CC(c3ccccc3)=C(C(=O)O)N2C1=O)c1csc(N)n1 (stereo unspecified) |  | > 128 | > 128 | > 128 | 0.146 |  | 
CO/N=C(\C(=O)NC1CN2N(C1=O)C(C(=O)O)=C(C(=O)O)C2(C)C)c1csc(N)n1 (stereo unspecified) |  | > 128 | > 128 | > 128 |  | 0.0111 | 
CO/N=C(\C(=O)NC1CN2CC(C(=O)Nc3ccccc3)=C(C(=O)O)N2C1=O)c1csc(N)n1 (stereo unspecified) | 2.33 | 1 (≈ 2.06 µM) | 8 (≈ 16.5 µM) | 32 (≈ 65.9 µM) |  |  | 
CO/N=C(\C(=O)NC1CN2CC(c3cccs3)=C(C(=O)O)N2C1=O)c1csc(N)n1 (stereo unspecified) |  | > 128 | > 128 | > 128 | 0.19 |  | 
CO/N=C(\C(=O)NC1CN2CC(C#N)=C(C(=O)O)N2C1=O)c1csc(N)n1 (stereo unspecified) | 17.3 | 0.5 (≈ 1.28 µM) | 0.25 (≈ 0.639 µM) | 0.5 (≈ 1.28 µM) |  |  | 
CO/N=C(\C(=O)NC1CN2CC(C(C)=O)=C(C(=O)O)N2C1=O)c1csc(N)n1 (stereo unspecified) | 7.24 | 0.5 (≈ 1.22 µM) | 0.25 (≈ 0.612 µM) | 2 (≈ 4.9 µM) |  |  | 
C[C@H]1[C@H](NC(=O)/C(=N\OC(C)(C)C(=O)O)c2csc(N)n2)C(=O)N1S(=O)(=O)O [AZTREONAM] |  |  |  |  |  |  | 0.4
N[C@@H](C(=O)N[C@@H]1C(=O)N2C(C(=O)O)=C(Cl)CS[C@H]12)c1ccccc1.O [CEFACLOR] |  |  |  |  |  |  | 0.944
CC(C)(O/N=C(\C(=O)N[C@@H]1C(=O)N2C(C(=O)[O-])=C(C[n+]3ccccc3)CS[C@H]12)c1csc(N)n1)C(=O)O [CEFTAZIDIME] |  |  |  |  |  |  | 1.3
CC1=C(C(=O)O)N2C(=O)[C@@H](NC(=O)[C@H](N)c3ccccc3)[C@H]2SC1 [CEPHALEXIN ANHYDROUS] |  |  |  |  |  |  | 0.0685
CC(=O)OCC1=C(C(=O)O)N2C(=O)[C@@H](NC(=O)Cc3cccs3)[C@H]2SC1 [CEPHALOTHIN] |  |  |  |  |  |  | 0.317
CC1(C)S[C@@H]2[C@H](NC(=O)COc3ccccc3)C(=O)N2[C@H]1C(=O)O [PENICILLIN V] |  |  |  |  |  |  | 0.248
